Blank lines part the entries; values can stand above or below the compound they belong to.
How the values were obtained:
[1] = AUC in Sprague-Dawley rat at 3 mg/kg, po; format: ADME, organism-based; parameters: dose 3 mg/kg, route oral; details: plasma
[2] = Lipophilicity, log P of the compound; format: physicochemical; details: octanol/water
[3] = Cmax in Beagle dog at 1 mg/kg, iv and 3 mg/kg, po; format: ADME, organism-based, Canis lupus familiaris; details: in vivo
In short: (§1)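 Male beagle dogs given 1 mg/kg iv and 3 mg/kg po. Plasma PK parameters derived: clearance, volume of distribution, oral half-life, AUC, Cmax and oral bioavailability.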

[4] = Oral bioavailability in Sprague-Dawley rat at 1 mg/kg; format: ADME, organism-based; details: in vivo
In short: (§2)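 Male Sprague-Dawley rats dosed 1 mg/kg iv and 1 mg/kg po. Clearance, volume of distribution, oral half-life, AUC, Cmax and bioavailability calculated from plasma levels.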

[5] = Oral bioavailability in Beagle dog at 3 mg/kg; format: ADME, organism-based, Canis lupus familiaris; details: in vivo; in short: as §1
[6] = AUC in Beagle dog at 1 mg/kg, iv and 3 mg/kg, po; format: ADME, organism-based, Canis lupus familiaris; details: plasma; in short: as §1
[7] = Cmax in Sprague-Dawley rat at 1 mg/kg, iv and 1 mg/kg, po; format: ADME, organism-based; details: in vivo; in short: as §2
[8] = Volume of distribution in Sprague-Dawley rat at 1 mg/kg, iv; format: ADME, organism-based; parameters: dose 1 mg/kg, route intravenous; details: in vivo
In short: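 Male Sprague–Dawley rats were given 1 mg/kg iv. Clearance and volume of distribution were derived from plasma pharmacokinetics.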

MDR1 [9] = experiment: MDR1-mediated transport in MDCK cells assessed as permeability from apical to basolateral side at 5 uM; format: ADME, cell-based, Canis lupus familiaris; details: dog, read-out: permeability
In short: (§3)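 Transport measured across MDCK-MDR1 monolayers at 5 μM, with and without inhibitor. A→B and B→A fluxes recorded in cm/s × 10−6; efflux ratio taken as B→A over A→B.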

MDR1 [10] = experiment: MDR1-mediated transport in MDCK cells assessed as permeability from basolateral to apical side at 5 uM; format: ADME, cell-based, Canis lupus familiaris; details: dog, read-out: permeability; in short: as §3
[11] = Aqueous solubility in simulated GI fluid at pH 6.8; format: physicochemical
[12] = Volume of distribution in Beagle dog at 1 mg/kg, iv and 3 mg/kg, po; format: ADME, organism-based, Canis lupus familiaris; details: in vivo; in short: as §1
[13] = AUC in Sprague-Dawley rat at 1 mg/kg, iv and 1 mg/kg, po; format: ADME, organism-based; details: plasma; in short: as §2
[14] = Ratio of drug level in brain to plasma in rat; format: ADME; details: read-out: BPR

Structure (SMILES): CCN1CCN(c2nc(C)nc3c2nc(-c2ccccc2Cl)n3CCOC)CC1.Cl
AUC [1]: < 50 ng·h/mL

Structure (SMILES): CCN1CCN(c2nc(C)nc3[nH]c(-c4ccccc4Cl)nc23)CC1
logP [2]: 3.7

Structure (SMILES): CCN1CCN(c2nc(C)nc3c2nc(-c2ccccc2Cl)n3CC2CCOCC2)CC1.Cl
bioavailability [4]: 27%
Vd [8]: 5 L/kg
logP [2]: 3.4

Structure (SMILES): Cc1nc(N2CCN(C)CC2)c2nc(-c3ccccc3Cl)n(C3CCOCC3)c2n1.Cl
Cmax [3]: 352 ng/mL
bioavailability [4]: 67%
bioavailability [5]: 76%
AUC [6]: 1940 ng·h/mL
Cmax [7]: 60 ng/mL
Vd [8]: 6 L/kg
Papp A→B at 5 µM (MDR1 [9]): 3.1 ×10⁻⁶ cm/s
Kp [14]: 0.9
Papp B→A at 5 µM (MDR1 [10]): 3.1 ×10⁻⁶ cm/s
logP [2]: 3.1
solubility [11]: > 100 µM
Vd [12]: 5.5 L/kg
AUC [13]: 265 ng·h/mL

Structure (SMILES): COCCn1c(-c2ccccc2Cl)nc2c(N3CCN(CCF)CC3)nc(C)nc21.Cl
AUC [1]: < 50 ng·h/mL

Second part, the compound after the results:

logP [2]: 3.2
Structure (SMILES): Cc1nc(N2CCN(C)CC2)c2nc(-c3ccccc3Cl)n([C@@H]3CCOC3)c2n1

Cmax [3]: 62 ng/mL
bioavailability [4]: 43%
bioavailability [5]: 60%
AUC [6]: 286 ng·h/mL
Cmax [7]: 76 ng/mL
Vd [8]: 1.9 L/kg
Papp A→B at 5 µM (MDR1 [9]): 42 ×10⁻⁶ cm/s
Papp B→A at 5 µM (MDR1 [10]): 43 ×10⁻⁶ cm/s
solubility [11]: > 100 µM
Vd [12]: 9.2 L/kg
AUC [13]: 312 ng·h/mL
Structure (SMILES): Cc1nc(N2CCN(C)CC2)c2nc(-c3ccccc3Cl)n(CCS(C)(=O)=O)c2n1.Cl

solubility [11]: > 100 µM
Structure (SMILES): CCN1CCN(c2nc(C)nc3c2nc(-c2ccccc2Cl)n3C)CC1.Cl

Source: ChEMBL document CHEMBL3091283, “Selective cannabinoid receptor type 2 (CB2) agonists: optimization of a series of purines leading to the identification of a clinical candidate for the treatment of osteoarthritic pain” (J Med Chem, 2013)
